Where two headings read alike, the source gives them in different places.
Experiments:
[1] = target: MLL-GACKIX complex (GACKIX domain of CBP/p300) (Mus musculus, UniProt P45481); format: binding
Outline: (§1)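 Test compound added at increasing concentrations to the preformed GACKIX domain complex with either fluorescein-tagged MLL activation-domain peptide or fluorescein-tagged pKID peptide. Displacement was tracked as the change in fluorescence polarization.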

VP2-Med15(107-357) = target: T1, VP2-Med15(107-357) (Saccharomyces cerevisiae, UniProt P19659); experiment: Competitive FP binding assay of VP2 with Med15; settings: specificity
T1 sequence (P19659 107-357): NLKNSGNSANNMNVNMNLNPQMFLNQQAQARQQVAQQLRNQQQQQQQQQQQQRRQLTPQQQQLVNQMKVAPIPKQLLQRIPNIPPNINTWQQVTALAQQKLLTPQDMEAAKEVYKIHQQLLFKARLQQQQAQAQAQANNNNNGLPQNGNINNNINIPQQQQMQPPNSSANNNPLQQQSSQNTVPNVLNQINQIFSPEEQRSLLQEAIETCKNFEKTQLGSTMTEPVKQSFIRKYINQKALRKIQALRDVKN

[2] = tested on: c-Jun-driven gene Cyclin D1; experiment: Cell-based assay of c-Jun-driven gene Cyclin D1 expression; settings: SI Figure 7
[3] = target: GACKIX domain of CBP/p300 (Mus musculus, UniProt P45481); experiment: Ligand-detected 1D 1H-NMR binding to GACKIX with MLL and KID peptide competition; settings: sekikaic acid 15 μM, GACKIX 5 μM, MLL and pKID peptide 15 μM each
Outline: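 Aromatic 1H resonances of the test compound (15 μM) were recorded alone and after adding GACKIX (5 μM). MLL and pKID peptides (15 μM each) were then added singly or together. Resonance positions were compared with the unbound-state spectrum to judge reversal of binding.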

[4] = target: Fl-KID-GACKIX complex (GACKIX domain of CBP/p300) (Mus musculus, UniProt P45481); experiment: Fluorescence polarization inhibition of the Fl-KID-GACKIX complex; format: binding
Outline: as §1

Sequence of MLL-GACKIX complex (GACKIX domain of CBP/p300) (P45481 586-665 limits assumed, one chain of several): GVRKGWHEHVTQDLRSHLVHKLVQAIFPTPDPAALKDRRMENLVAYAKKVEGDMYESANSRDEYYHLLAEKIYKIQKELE
Sequence of Fl-KID-GACKIX complex (GACKIX domain of CBP/p300) (P45481 586-665 limits assumed, one chain of several): as above
Sequence of GACKIX domain of CBP/p300 (P45481 586-665 limits assumed): as the sequence (P45481 586-665 limits assumed, one chain of several) above

IC50 ([1]; read-out: IC50, inhibition of the MLL-GACKIX complex, FP, fluorescein-tagged MLL) [µM]	Inhibition of VP2-Med15(107-357) (in words) (VP2-Med15(107-357))	Reversibility of binding to GACKIX [3]	Inhibition of Fl-MLL binding to GACKIX (in words) ([1]; competitive FP binding assay)	Inhibition of Fl-KID binding to GACKIX (in words) ([4]; competitive FP binding assay)	IC50 [1] [µM]	IC50 [4] [µM]	Structure (SMILES)	Effect on expression of c-Jun-driven gene Cyclin D1 in cells [2]
34	did not significantly inhibit	reversible					CCCc1cc(OC)cc(O)c1C(=O)Oc1c(OC)cc(CCC)c(C(=O)O)c1O [sekikaic acid]	dose dependent down regulation
			unable to significantly inhibit	unable to significantly inhibit			Cc1cc(OC(=O)c2c(C)cc(O)cc2O)cc(O)c1C(=O)O [lecanoric acid, reference compound]	no effect
					17	25	CCCCCc1c2c(cc(O)c1C(=O)O)OC(=O)c1c(cc(OC)cc1C(=O)CCCC)O2 [lobaric acid]	dose dependent down regulation
